≈ marks a conversion by molar mass, not a printed value.
What was measured:
[1] = tested on: Leishmania infantum; experiment: Antileishmanial activity against Leishmania infantum zymodeme MON-1 promastigotes assessed as parasite survival at 10 to 100 ug/ml after 48 hrs; type: functional
Outline: (§1)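 Log-phase promastigotes from 26 °C Schneider's Drosophila medium with 10% heat-inactivated FCS, pH 7.2, adjusted to 5×10^6 parasites/mL. Compounds in DMSO (≤1% v/v) at 10–100 µg/mL, incubated at 26 °C. Surviving promastigotes counted in a Neubauer chamber and compared with drug-free controls.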

[2] = Therapeutic index, ratio of TC50 for mouse RAW264.7 cells to EC50 for Leishmania infantum zymodeme MON-1 axenic amastigotes; conditions: read-out: TI
Outline: (§2)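 Index calculated as TC50 on RAW 264.7 macrophages (MTT assay) divided by EC50 on L. infantum promastigotes or axenic amastigotes, using the same incubation time (24 or 48 h) for both.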

[3] = Therapeutic index, ratio of TC50 for mouse RAW264.7 cells to EC50 for Leishmania infantum zymodeme MON-1 promastigotes after 24 hrs; conditions: read-out: TI; outline: as §2
[4] = tested on: Leishmania infantum; experiment: Antileishmanial activity against Leishmania infantum zymodeme MON-1 promastigotes assessed as parasite survival after 24 hrs; type: functional, organism-based; conditions: zymodeme MON-1, 24 h; outline: as §1
[5] = Therapeutic index, ratio of TC50 for mouse RAW264.7 cells to EC50 for Leishmania infantum zymodeme MON-1 axenic amastigotes after 48 hrs; conditions: read-out: TI; outline: as §2
[6] = tested on: Leishmania infantum; experiment: Antileishmanial activity against Leishmania infantum zymodeme MON-1 promastigotes assessed as parasite survival after 48 hrs; type: functional, organism-based; conditions: zymodeme MON-1, 48 h; outline: as §1
[7] = Cytotoxicity against mouse RAW264.7 cells after 48 hrs by MTT assay; type: cell-based; conditions: read-out: TC50
Outline: (§3)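 RAW 264.7 cells in RPMI 1640 with L-glutamine, 10% FBS and penicillin/streptomycin, seeded at 1×10^5 cells/well and left to adhere overnight at 37 °C, 5% CO2. Compounds at 10, 50 and 100 µg/mL, 37 °C. MTT (5 mg/mL) added for 4 h, formazan dissolved in DMSO, A540 read. Survival expressed as percent of untreated control, in triplicate. TC50 taken as the 50% macrophage-death concentration.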

[8] = Cytotoxicity against mouse RAW264.7 cells after 24 hrs by MTT assay; type: cell-based; conditions: read-out: TC50; outline: as §3
[9] = tested on: Leishmania infantum; experiment: Antileishmanial activity against Leishmania infantum zymodeme MON-1 axenic amastigotes assessed as parasite survival after 24 hrs; type: functional, organism-based; conditions: zymodeme MON-1, 24 h
Outline: (§4)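 Axenic amastigotes grown cell-free at 37 °C, 5% CO2 in MAA/20 (modified medium 199 with Hank's salts, tryptocasein, glucose, glutamine, NaHCO3, hemin, 25 mM HEPES, pH 6.5, 20% heat-inactivated FBS). Compounds in DMSO (≤1% v/v) at 10–100 µg/mL, 37 °C. Viability read after TO-PRO-3 staining (10 min, room temperature) by ImageStream imaging cytometry, ≥10,000 events per sample.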

[10] = Therapeutic index, ratio of TC50 for mouse RAW264.7 cells to EC50 for Leishmania infantum zymodeme MON-1 promastigotes after 48 hrs; conditions: read-out: TI; outline: as §2
[11] = tested on: Leishmania infantum; experiment: Antileishmanial activity against Leishmania infantum zymodeme MON-1 axenic amastigotes assessed as parasite survival after 48 hrs; type: functional, organism-based; conditions: zymodeme MON-1, 48 h; outline: as §4

| SMILES | Activity [1] | selectivity ratio [2] | selectivity ratio at 24 h [3] | EC50 [4] | EC95 [4] | selectivity ratio at 48 h [5] | EC50 [6] | EC95 [6] | CC50 at 48 h [7] | CC50 at 24 h [8] | EC50 [9] | EC95 [9] | selectivity ratio at 48 h [10] | EC50 [11] | EC95 [11] |
| --- | --- | --- | --- | --- | --- | --- | --- | --- | --- | --- | --- | --- | --- | --- | --- |
| Cc1ccc([C@@H]2CC(=O)C[C@@H](c3ccc(C)cc3)C23C(=O)Nc2ccccc23)cc1 | >74% | 10.6 | 10.2 | 6.1 µg/mL (≈ 15.4 µM) | 72.1 µg/mL (≈ 182 µM) | 20.3 | 2 µg/mL (≈ 5.06 µM) | 71.4 µg/mL (≈ 181 µM) | 38.6 µg/mL (≈ 97.6 µM) | 62.8 µg/mL (≈ 159 µM) | 5.9 µg/mL (≈ 14.9 µM) | 69.4 µg/mL (≈ 175 µM) | 18.7 | 1.9 µg/mL (≈ 4.8 µM) | 69.9 µg/mL (≈ 177 µM) |
| COc1ccc([C@@H]2CC(=O)C[C@@H](c3ccc(OC)cc3)C23C(=O)Nc2ccccc23)cc1 | >74% | 3.8 | 3.3 | 23.9 µg/mL (≈ 55.9 µM) | 82.4 µg/mL (≈ 193 µM) | 3.4 | 16.2 µg/mL (≈ 37.9 µM) | 75.2 µg/mL (≈ 176 µM) | 51 µg/mL (≈ 119 µM) | 80.5 µg/mL (≈ 188 µM) | 21 µg/mL (≈ 49.1 µM) | 79.3 µg/mL (≈ 185 µM) | 3.1 | 15.1 µg/mL (≈ 35.3 µM) | 74.8 µg/mL (≈ 175 µM) |
| O=C1C[C@@H](c2ccc(Cl)cc2)C2(C(=O)Nc3ccccc32)[C@H](c2ccc(Cl)cc2)C1 | >74% | 2.1 | 1.8 | 23.4 µg/mL (≈ 53.6 µM) | 77.1 µg/mL (≈ 177 µM) | 4.4 | 5.1 µg/mL (≈ 11.7 µM) | 72.1 µg/mL (≈ 165 µM) | 21.3 µg/mL (≈ 48.8 µM) | 44 µg/mL (≈ 101 µM) | 21 µg/mL (≈ 48.1 µM) | 75.2 µg/mL (≈ 172 µM) | 4.2 | 4.9 µg/mL (≈ 11.2 µM) | 69.9 µg/mL (≈ 160 µM) |
| O=C(CC(c1ccc(Cl)cc1)C1C(=O)Nc2ccccc21)c1ccccc1 (stereo not drawn) | – | 2 | 1.8 | 19.7 µg/mL (≈ 52.4 µM) | 76.5 µg/mL (≈ 204 µM) | 3.5 | 11.5 µg/mL (≈ 30.6 µM) | 73.6 µg/mL (≈ 196 µM) | 35 µg/mL (≈ 93.1 µM) | 36.9 µg/mL (≈ 98.2 µM) | 18.5 µg/mL (≈ 49.2 µM) | 74 µg/mL (≈ 197 µM) | 3 | 10.1 µg/mL (≈ 26.9 µM) | 70.2 µg/mL (≈ 187 µM) |
| O=C(CC(c1cccc(Cl)c1)C1C(=O)Nc2ccccc21)c1ccccc1 (stereo not drawn) | – | 6.3 | 6.1 | 31.6 µg/mL (≈ 84.1 µM) | 85.5 µg/mL (≈ 227 µM) | 9.3 | 13.2 µg/mL (≈ 35.1 µM) | 74 µg/mL (≈ 197 µM) | 116 µg/mL (≈ 309 µM) | 193 µg/mL (≈ 514 µM) | 30.5 µg/mL (≈ 81.1 µM) | 80.2 µg/mL (≈ 213 µM) | 8.8 | 12.5 µg/mL (≈ 33.3 µM) | 71.5 µg/mL (≈ 190 µM) |
| O=C1C[C@@H](c2ccccc2)C2(C(=O)Nc3ccccc32)[C@H](c2ccccc2)C1 | >74% | 3.1 | 2.9 | 29.8 µg/mL (≈ 81.1 µM) | 86.1 µg/mL (≈ 234 µM) | 11.4 | 6.9 µg/mL (≈ 18.8 µM) | 73.2 µg/mL (≈ 199 µM) | 65.2 µg/mL (≈ 177 µM) | 88.8 µg/mL (≈ 242 µM) | 28.5 µg/mL (≈ 77.6 µM) | 78.3 µg/mL (≈ 213 µM) | 9.4 | 5.7 µg/mL (≈ 15.5 µM) | 74.1 µg/mL (≈ 202 µM) |

From ChEMBL document CHEMBL3102842, “Direct synthesis of C3-mono-functionalized oxindoles from N-unprotected 2-oxindole and their antileishmanial activity” (Bioorg Med Chem, 2014)
